This passage reports IC50 results from ChEMBL document CHEMBL2062459, “Type 1 Phototherapeutic Agents. 2. Cancer Cell Viability and ESR Studies of Tricyclic Diarylamines” (ACS Med Chem Lett, 2012).

What is called IC50 is the concentration needed to halve the response being measured.

For the assay, the system named is U-937. Kind of assay: Cytotoxicity in UV-irradiated human U937 cells exposed to photosensitizer for 2 hrs before irradiation for 20 mins by WST-1 assay. It counts as functional, cell-based. The note with it: U-937, light or radiation study. The essentials:
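Compounds were made up as 8 mM DMSO stocks and diluted into culture medium so that final DMSO on cells stayed below 0.5%. Cells were tested across a concentration range both in the dark and with light exposure. Values are the average of at least three independent runs.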
For orientation: Formazan colour is commonly taken as a measure of viable cells.
As for `c1ccc2c(c1)Cc1ccccc1N2` [ACRIDAN], the IC50 came to 0.68 µM.
The value for `C1=Cc2ccccc2Nc2ccccc21` [IMINOSTILBENE] was 2.58 µM; that for `c1ccc2c(c1)Nc1ccccc1S2` [PHENOTHIAZINE] was 1.39 µM; that for `c1ccc(C2c3ccccc3Nc3ccccc32)cc1` was 0.17 µM.
The same measure for `c1ccc2c(c1)[nH]c1ccccc12` [CARBAZOLE]: 5.56 µM; for `c1ccc2c(c1)Nc1ccccc1O2` [PHENOXAZINE]: 14.5 µM.
